Assay results published in ChEMBL document CHEMBL1142623, “Phytotoxic compounds from the new coprophilous fungus guanomyces polythrix” (J Nat Prod, 2000).
Calls of active or inactive are those of the source. The calls are words filed in the database; no cut-off is given here.

Key:
[1] = molecular target: Calmodulin (Spinacia oleracea) (UniProt P04353); assay: Binding affinity to spinach calmodulin at 0.033 ug/mL after 1.5 hrs by electrophoretic mobility assay in presence of calcium chloride
How it was run: (§1)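 Commercial spinach or bovine brain calmodulin, 2-µg samples, pretreated with compound for 1.5 h at 30 °C in presence of 1 mM CaCl2 or EGTA, then run on 15% polyacrylamide SDS-PAGE gels. Binding judged by shift in electrophoretic mobility relative to untreated calmodulin under the same condition (Ca2+ vs EGTA).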

Echinochloa crus-galli = assay: Phytotoxicity against Echinochloa crusgalli assessed as inhibition of radicle elongation; format: functional, organism-based
How it was run: (§2)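 Seedling radicle growth assay at 28 °C. Pure compounds tested at 1, 10 and 100 µg mL-1, with 2,4-D as positive control. Results analysed by ANOVA (p < 0.05). IC50 calculated by Probit analysis from percent radicle growth inhibition.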

Calmodulin (Bos taurus) [2] = molecular target: Calmodulin (Bos taurus) (UniProt P62157); assay: Binding affinity to bovine brain calmodulin at 0.033 ug/mL after 1.5 hrs by electrophoretic mobility assay in presence of calcium chloride
How it was run: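 Bovine brain calmodulin (2 µg samples) pretreated with isolates at 0.033 µg/mL plus 1 mM CaCl2 for 1.5 h at 30 °C. Mobility then compared against untreated calmodulin on 15% polyacrylamide SDS-PAGE. A parallel condition used EGTA in place of Ca2+.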

[3] = tested on: Amaranthus hypochondriacus; assay: Phytotoxicity against Amaranthus hypochondriacus assessed as inhibition of radicle elongation; format: functional, organism-based; how it was run: as §2
[4] = molecular target: Calmodulin (Spinacia oleracea) (UniProt P04353); assay: Binding affinity to spinach calmodulin at 0.033 ug/mL after 1.5 hrs by electrophoretic mobility assay presence of EGTA; how it was run: as §1
Calmodulin (Bos taurus) [5] = molecular target: Calmodulin (Bos taurus) (UniProt P62157); assay: Binding affinity to bovine brain calmodulin at 0.033 ug/mL after 1.5 hrs by electrophoretic mobility assay in presence of EGTA; how it was run: as §1

Structure (SMILES)	Activity [1]	IC50 (Echinochloa crus-galli) [µM]	Activity (Calmodulin (Bos taurus) [2])	IC50 [3] [µM]	Activity [4]	Activity (Calmodulin (Bos taurus) [5])
COc1cc(OC)c2c(O)c3c(=O)cc(C)oc3cc2c1 [RUBROFUSARIN B]	Active	87	Active	13	Active	inactive
Cc1cc(O)c2c(c1)C(=O)c1cc(O)cc(O)c1C2=O [EMODIN]	Active	20	Active	130	Active	inactive
CC1=C2C(=CO[C@H](C)[C@H]2C)C(O)=C(C(=O)O)C1=O [CITRININ]	Active	63	Active	55	Active	inactive
COc1cc(OC)c2c(O)c3c(cc2c1)O[C@@H](C)[C@H](C)C3=O	Active	120	Active	100	Active	inactive
COC(=O)c1ccc(O)cc1 [METHYLPARABEN]	Active	630	Active	23	Active	inactive
COc1cc(OC)c2c(O)c3c(c(OC)c2c1)O[C@@H](C)[C@H](C)C3=O	Active	61		65	Active	Active
COc1cc(OC)c2c(O)c3c(cc2c1)O[C@@H](C)CC3=O	Active	87	Active	23	Active	inactive
O=C(O)COc1ccc(Cl)cc1Cl [2,4-DICHLOROPHENOXYACETIC ACID]		880		180		
COc1cc(OC)c2c(O)c3c(=O)c(C)c(C)oc3cc2c1	Active	170	Active	80	Active	inactive
COc1cc(OC)c2c(O)c3c(c(OC)c2c1)O[C@@H](C)CC3=O	Active	40	Active	13	Active	inactive
